# Screening results as filed in PubChem.
# Sampled rows, rich in hits. Any-hit rate of the full collection: about 2.1%.
# DSG3 Ab inh – human desmoglein-3 autoantibody binding inhibition; P32926; DSG3-coupled beads, scFv-anti-DSG3-GFP binding, flow cytometry; active compounds read low; binding (percent of control), % at 10 µM; 0.48% of 310,000 active; AID 588358;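 active = binding more than 3 SD below its plate's average and above zero; inconclusive = below that plate limit but binding exactly zero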;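 note: hits lower antibody fragment binding to DSG3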
# Runt-CBFb FRET – blocks binding of human RUNX1 Runt domain to CBFb; Q01196+Q13951; inhibition, % at 20 µM; AID 1496; 0.46% of 220,000 active; Cerulean-Runt/Venus-CBFb FRET ratio 530/480, 1 h;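 active = inhibition over about 50% at 20 µM in the single-dose screen, limit read from the data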
#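 Measured by: fluorescence energy transfer, 422 nm excitation, 530/480 nm emission; test system: Cerulean-tagged RUNX1 Runt domain (FRET donor) fusion protein; buffer or medium: Tris pH 7.5 buffer with BSA; compound: one dose, 20 µM compound, 1% DMSO; times: two 1 h room-temperature incubations shielded from light; benchmarks: unlabeled CBFb 5 µM, positive control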
# Hck-Nef inh – inhibitors of human Hck kinase activated by Nef; Recombinant Hck-YEEI plus Nef, Z-Lyte FRET kinase assay; inhibition, % at 20 µM; 0.68% of 220,000 active; AID 463187;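 active = Hck-Nef kinase inhibition above about 50%, limit read from the data; inactive = inhibition below that limit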
# Runt-SMMHC FRET – inhibitors of human RUNX1 Runt domain binding to CBFb-SMMHC | 0.74% of 220,000 active | AID 1434 | Cerulean-Runt/Venus-CBFb-SMMHC FRET ratio 530/480, 1 h | inhibition, % at 20 µM;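 active = mean inhibition across duplicate retests at 20 µM reaching about 50%, limit read from the data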;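 note: inhibitors lower the FRET ratio by blocking Runt binding to CBFb-SMMHC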
# p-CIP stab down – compounds decreasing mouse p/CIP protein stability | decrease of EGFP signal, % at 10 µM | F442A p/CIP-EGFP cells, EGFP fluorescence, 16 h | 0.01% of 290,000 active | Q05BA5;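 active = EGFP signal decrease of at least 30% at 10 µM or well 3 SD below plate mean, unless failing retest; inactive = the rest, including hits failing retest or dose response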
# Target sequence (Q05BA5 1-1403): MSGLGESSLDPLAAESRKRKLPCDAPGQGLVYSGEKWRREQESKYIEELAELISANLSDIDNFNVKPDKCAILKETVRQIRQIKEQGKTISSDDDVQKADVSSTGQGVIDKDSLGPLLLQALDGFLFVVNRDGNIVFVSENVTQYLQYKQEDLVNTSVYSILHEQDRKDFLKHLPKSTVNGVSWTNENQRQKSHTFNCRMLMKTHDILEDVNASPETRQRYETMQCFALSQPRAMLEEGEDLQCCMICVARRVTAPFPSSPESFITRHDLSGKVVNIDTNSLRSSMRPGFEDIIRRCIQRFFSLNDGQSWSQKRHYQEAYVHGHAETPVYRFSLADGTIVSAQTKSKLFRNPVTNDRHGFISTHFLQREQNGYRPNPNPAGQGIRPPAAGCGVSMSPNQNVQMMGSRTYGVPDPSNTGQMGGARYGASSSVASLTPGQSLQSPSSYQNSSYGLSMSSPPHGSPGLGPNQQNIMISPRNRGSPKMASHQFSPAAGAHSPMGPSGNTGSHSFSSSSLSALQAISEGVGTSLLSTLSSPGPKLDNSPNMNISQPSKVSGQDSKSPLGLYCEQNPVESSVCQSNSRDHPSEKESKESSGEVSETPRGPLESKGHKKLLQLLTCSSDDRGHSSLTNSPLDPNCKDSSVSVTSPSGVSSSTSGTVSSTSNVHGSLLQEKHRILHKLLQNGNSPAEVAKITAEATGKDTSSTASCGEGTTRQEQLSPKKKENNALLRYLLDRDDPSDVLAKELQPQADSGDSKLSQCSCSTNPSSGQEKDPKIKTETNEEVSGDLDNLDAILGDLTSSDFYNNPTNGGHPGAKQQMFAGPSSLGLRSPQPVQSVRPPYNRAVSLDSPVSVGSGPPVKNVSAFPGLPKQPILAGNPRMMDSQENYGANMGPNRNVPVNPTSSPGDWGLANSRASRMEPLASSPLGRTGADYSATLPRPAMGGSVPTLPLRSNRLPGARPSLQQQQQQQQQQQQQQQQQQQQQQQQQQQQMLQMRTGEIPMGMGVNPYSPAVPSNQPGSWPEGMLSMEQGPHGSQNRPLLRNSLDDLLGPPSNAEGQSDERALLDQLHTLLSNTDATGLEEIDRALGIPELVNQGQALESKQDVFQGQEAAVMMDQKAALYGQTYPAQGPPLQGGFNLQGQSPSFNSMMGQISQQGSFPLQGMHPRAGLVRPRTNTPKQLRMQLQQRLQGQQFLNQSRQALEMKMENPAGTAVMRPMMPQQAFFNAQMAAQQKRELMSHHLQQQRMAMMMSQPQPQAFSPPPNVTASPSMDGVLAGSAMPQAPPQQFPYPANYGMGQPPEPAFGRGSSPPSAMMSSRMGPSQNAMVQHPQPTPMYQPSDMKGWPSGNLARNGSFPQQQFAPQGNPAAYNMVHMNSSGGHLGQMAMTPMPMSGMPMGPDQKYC
# RanGTP-Imp inh – disruptors of Ran-importin-beta complex formation – biochemical, FRET, CFP-Ran, YFP-importin-beta, homogeneous, primary screen; inhibition, % (test concentration not listed); cell-free CFP-Ran/YFP-importin-beta FRET ratio; AID 2216; 1.1% of 300,000 active;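 active = more than half of the replicate wells show a fall in the fluorescence ratio signal beyond about 16%, limit read from the data, passing the limit was not always enough; inconclusive = exactly half of the replicate wells pass the set limit; inactive = fewer than half of replicates pass the limit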
# Hits are given with their value; . = inactive; ? = inconclusive; / = no result given.
SMILES,DSG3 Ab inh,Runt-CBFb FRET,Hck-Nef inh,Runt-SMMHC FRET,p-CIP stab down,RanGTP-Imp inh
Cc1c(C(=O)O)sc2[nH]c(=O)n(Cc3ccccc3)c(=O)c12,.,/,/,/,.,.
Nc1cc(=O)[nH]c(SCC(=O)Nc2ccc(Oc3ccccc3)cc2)n1,.,/,/,/,.,32
CCOc1ccc(C2C(C#N)=C(N)SC(N)=C2C#N)cc1OCC,.,.,/,.,.,33
COCCn1c(=N)c(S(=O)(=O)c2ccc(F)cc2)cc2c(=O)n3ccccc3nc21,/,/,/,/,.,160
C/C(=N/NC(N)=S)c1cc2ccc(O)cc2oc1=O,.,.,187,84,.,152
CCN1CC2=C(OC(N)=C(C#N)C2c2ccccc2)/C(=C\c2ccccc2)C1 (configuration not stated),.,.,.,.,.,21
C/C(=N/NC(=O)c1ccncc1)c1cc2ccc(O)cc2oc1=O,/,.,.,63,.,/
CCCN1CCc2c(sc(NC(=O)C3CCN(S(=O)(=O)c4cccs4)CC3)c2C(N)=O)C1,.,/,/,/,/,151.2
O=C1C=C(Nc2ccc(Cl)cc2)CC(c2ccco2)C1 (configuration not stated),.,.,.,.,.,29
COC(=O)c1c(NC(=O)c2ccco2)sc2c1CCN(C(C)C)C2,.,/,/,/,.,54
CNC[C@H]1OCc2ccccc2-c2ccccc2C(=O)N([C@H](C)CO)C[C@H]1C,.,/,/,/,/,/
COCCNC(=O)C(c1ccc(C)cc1)N(C(=O)CCC(=O)Nc1ccccn1)C1CCCCC1 (configuration not stated),.,/,/,/,.,.
CCC(NC(=O)c1cncc(Br)c1)c1ccccc1 (configuration not stated),.,/,/,/,/,.
CCCCN1C(=O)C(=Nc2cccc3cnccc23)c2ccccc21,.,.,.,.,.,.
COCCn1c(N)c(C(=O)Nc2sc3c(c2C(=O)OC)CCCC3)c2nc3ccccc3nc21,.,86.7,.,.,.,.
CC(C)(C)c1cnnn1-c1ccc(/C=N/Nc2ccc([N+](=O)[O-])cc2)cc1,.,.,.,.,.,34
Cc1ccc2c(c1)N(CCC(=O)NC1CCCCC1C)C(=O)CO2 (configuration not stated),/,/,/,/,.,.
O=C(N/N=C/C(Cl)=C/c1ccc([N+](=O)[O-])cc1)C(=O)Nc1ccccc1C(=O)O,.,.,.,.,.,.
N#Cc1c(N)sc2c1CCN(CCc1ccccc1)C2,.,105,.,88,.,46
CS(=O)(=O)Nc1nnc(CCc2ccccc2)s1,.,/,/,/,.,.
COc1ccc(CC(=O)Nc2nncs2)cc1OC,.,89,.,.,.,.
Cc1cc(C)cc(NC(=O)CCC(=O)Nc2nnc(C(C)C)s2)c1,.,/,/,/,.,.
O=C(CN1CCN(c2ccccc2O)CC1)Nc1ccc([N+](=O)[O-])cc1Br,94.5,.,.,.,.,.
CNC(=O)c1c(NC(=O)c2cccc(N3C(=O)CCC3=O)c2)sc2c1CCCC2,.,.,.,.,.,.
CSCCC(NC(=O)C12CC3CC(CC(C3)C1)C2)C(=O)OCC(=O)c1ccc(C)cc1 (configuration not stated),53,.,.,.,.,.
SMILES,DSG3 Ab inh,Runt-CBFb FRET,Hck-Nef inh,Runt-SMMHC FRET,p-CIP stab down,RanGTP-Imp inh
Cc1nc2cc(N3CCN(C)CC3)c(NC(=O)Cc3ccccc3)cc2c(=O)n1Cc1ccccc1,.,.,.,.,.,.
O=C(CN1CCN(c2ccccc2O)CC1)Nc1cc([N+](=O)[O-])ccc1Cl,.,.,.,.,.,.
CCN(CC)CCOc1ccc(-c2c(C)c3c(ccc4ccccc43)oc2=O)cc1,.,/,/,/,/,/
Cc1ccccc1NC(=O)CN1C(=O)S/C(=C\c2ccc(-c3cc(C(=O)O)ccc3C)o2)C1=O,.,.,.,.,.,.
COc1cc(CCC(C)=O)ccc1OC(=O)c1c(F)cccc1Cl,/,.,.,.,.,?
O=C(NNC(=O)C1CCC1)c1ccccc1F,.,/,/,/,/,.
CC(C)[C@H](N)C(=O)N1CCC(C(=O)N[C@@H](Cc2ccccc2)C(=O)NCc2ccc(F)cc2)CC1,.,/,/,/,.,.
Cn1cnnc1SCC(=O)NC1CC1,.,/,/,/,/,/
CCCCOC(=O)C(C#N)c1nc2ccccc2nc1N1CCN(Cc2ccc3c(c2)OCO3)CC1 (configuration not stated),/,.,.,75.0,.,/
N#Cc1c(NC(=O)c2ccc(Br)o2)n(-c2ccccc2)c2nc3ccccc3nc12,.,.,.,81,.,162
CCOc1ccc(C2Nc3ccccc3NC3=C2C(=O)CC(C)(C)C3)cc1OC (configuration not stated),.,/,/,/,.,.
COc1ccc(-n2c(NC(=O)c3ccc(Br)o3)c(C#N)c3nc4ccccc4nc32)cc1,/,88,.,.,.,155
c1ccc(-c2nnc(SCC3CCCCO3)nc2-c2ccccc2)cc1 (configuration not stated),.,.,.,.,.,.
COc1cc(C(=O)NCC(=O)NNC(=O)C2COc3ccccc3O2)cc(OC)c1OC (configuration not stated),.,/,/,/,/,/
CCOC(=O)c1c(NC(=S)Nc2ccccc2)sc2c1CCN(CC)C2,.,61,.,152,.,62
N#Cc1cc2cc3c(cc2nc1N1CCCCC1)OCCO3,.,.,.,107.3,.,59.2
CC(SCc1cc(=O)n2c([nH]c3ccccc32)c1C#N)C(=O)O (configuration not stated),.,.,.,.,.,.
Cc1c(NC(=S)N/N=C/c2ccc(N(C)C)cc2)c(=O)n(-c2ccccc2)n1C,.,.,.,62,.,.
COC(=O)c1cc(NC(=O)COC(=O)CCc2nc3ccccc3c(=O)[nH]2)cc(C(=O)OC)c1,64.8,/,/,/,/,/
Cc1cccn2c(=O)c3cc(C#N)c(=N)n(CC4CCCO4)c3nc12 (configuration not stated),/,/,.,/,/,/
O=C(COC(=O)CNS(=O)(=O)c1ccc(F)c(F)c1F)Nc1ccc(OC(F)F)cc1,.,.,.,.,.,.
COc1ccccc1NC(=S)NN=C(C)c1ccccn1,-0.8,/,/,/,/,/
O=C(N/N=C/c1ccncc1)c1sc2ccccc2c1Cl,-1.9,/,/,/,.,.
O=c1oc2cc(O)ccc2cc1S(=O)(=O)c1ccccc1,.,/,/,/,.,133
CC(C)CNC(=O)CN(c1cccc(Cl)c1)S(C)(=O)=O,.,.,.,.,.,.
CCCNC(=S)Nc1ccc2nc(-c3ccccn3)c(-c3ccccn3)nc2c1,.,/,.,.,.,28
COC(=O)C1=CN(C2CCCCC2)C=C(C(=O)OC)C1c1ccc2c(c1)OCO2,.,.,.,74.9,.,.
Cc1ccc(C(=O)C[n+]2cc(Br)cc(Br)c2)cc1[N+](=O)[O-],.,.,.,.,.,.
CC(C)c1nnc(NC(=O)C2CCN(C(=O)Nc3ccccc3)CC2)s1,.,/,/,/,.,.
